# Results from ChEMBL document CHEMBL5712915, “The Role of the Histone Methyltransferase EZH2 in Liver Inflammation and Fibrosis in STAM NASH Mice” (Biology (Basel), 2020).
# The source made the active and inactive calls. The calls are words filed in the database; no cut-off is given here.
# Key:
# Mus musculus [1] = assay: Anti-NASH activity in streptozotocin induced C57BL/6 mouse STAM model administered at 10 mg/kg, po daily for 3 weeks by hematoxylin and eosin staining analysis; assay type: functional, organism-based
# Outline: (§1)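 Male C57BL/6 pups given streptozotocin (200 μg per mouse) at two days old, high-fat diet from four weeks. Dosed orally once daily at 10 mg/kg from six to nine weeks of age. Liver fixed in 10% neutral buffered formalin and paraffin-embedded. 5-μm sections stained with H&E, or with Oil Red O for hepatic lipid.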
# Mus musculus [2] = assay: Anti-NASH activity in streptozotocin induced C57BL/6 mouse STAM model assessed as reduction of liver steatosis administered at 10 mg/kg, po daily for 3 weeks by oil red O staining analysis; assay type: functional, organism-based; outline: as §1
# [3] = Toxicity in streptozotocin induced C57BL/6 mouse STAM model assessed as change in body weight at 10 mg/kg, po daily for 3 weeks; assay type: organism-based; conditions: in vivo, 504 h
# Outline: (§2)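 In STAM mice (male C57BL/6, streptozotocin 200 μg per mouse at day 2, high-fat diet from week 4), oral dosing at 10 mg/kg once daily from six to nine weeks. Body weight recorded daily between 15:00 and 17:00. Liver, kidney and white adipose tissue weights expressed relative to body weight. Means ± SE; one-way ANOVA with Newman–Keuls test.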
# [4] = Toxicity in streptozotocin induced C57BL/6 mouse STAM model assessed as change in liver weight at 10 mg/kg, po daily for 3 weeks; assay type: organism-based; conditions: in vivo, 504 h; outline: as §2
# [5] = Toxicity in streptozotocin induced C57BL/6 mouse STAM model assessed as change in kidney weight at 10 mg/kg, po daily for 3 weeks; assay type: organism-based; conditions: in vivo, 504 h; outline: as §2
# [6] = Toxicity in streptozotocin induced C57BL/6 mouse STAM model assessed as change in white adipose tissue weight at 10 mg/kg, po daily for 3 weeks; assay type: organism-based; conditions: in vivo, 504 h; outline: as §2
# Mus musculus [7] = assay: Antiinflammatory activity in streptozotocin induced C57BL/6 mouse STAM model assessed as reduction of TNF-alpha level administered at 10 mg/kg, po daily for 3 weeks; assay type: functional, organism-based
# Outline: (§3)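 Streptozotocin (200 μg per mouse) given to two-day-old male C57BL/6 pups, high-fat diet from four weeks. Oral dosing at 10 mg/kg once daily for three weeks, starting at six weeks of age. Under anesthesia 500 μl blood collected and serum separated for TNF-α, ALT and glucose. Means ± SE; one-way ANOVA with Newman–Keuls test.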
# Mus musculus [8] = assay: Antiinflammatory activity in streptozotocin induced C57BL/6 mouse STAM model assessed as reduction of ALT level administered at 10 mg/kg, po daily for 3 weeks; assay type: functional, organism-based; outline: as §3
# Mus musculus [9] = assay: Antiinflammatory activity in streptozotocin induced C57BL/6 mouse STAM model assessed as reduction of glucose level administered at 10 mg/kg, po daily for 3 weeks; assay type: functional, organism-based; outline: as §3
# Mus musculus [10] = assay: Antiinflammatory activity against streptozotocin induced C57BL/6 mouse STAM model assessed as increase in Runx3 mRNA expression administered at 10 mg/kg, po for 3 weeks; assay type: functional, organism-based
# Outline: (§4)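 STAM mice: male C57BL/6 pups given streptozotocin (200 μg per mouse) at day 2, high-fat diet from week 4, oral dosing at 10 mg/kg once daily from weeks 6–9. Liver total RNA reverse transcribed. qPCR run for 40 cycles of 95 °C 15 s, 55–60 °C 15 s, 72 °C 30 s. Comparative Ct method, normalized to GAPDH/18S, compared with control group.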
# Mus musculus [11] = assay: Antiinflammatory activity against streptozotocin induced C57BL/6 mouse STAM model assessed as reduction of IFN-gamma expression administered at 10 mg/kg, po for 3 weeks; assay type: functional, organism-based; outline: as §4
# [12] = target: Histone-lysine N-methyltransferase EZH2 (Mus musculus) (UniProt Q61188); assay: In vivo inhibition of EZH2 in streptozotocin induced C57BL/6 mouse STAM model assessed as reduction mRNA level administered at 10 mg/kg, po for 3 weeks; assay type: functional, organism-based; outline: as §4
# Sequence of Histone-lysine N-methyltransferase EZH2 (Mus musculus) (Q61188 whole entry): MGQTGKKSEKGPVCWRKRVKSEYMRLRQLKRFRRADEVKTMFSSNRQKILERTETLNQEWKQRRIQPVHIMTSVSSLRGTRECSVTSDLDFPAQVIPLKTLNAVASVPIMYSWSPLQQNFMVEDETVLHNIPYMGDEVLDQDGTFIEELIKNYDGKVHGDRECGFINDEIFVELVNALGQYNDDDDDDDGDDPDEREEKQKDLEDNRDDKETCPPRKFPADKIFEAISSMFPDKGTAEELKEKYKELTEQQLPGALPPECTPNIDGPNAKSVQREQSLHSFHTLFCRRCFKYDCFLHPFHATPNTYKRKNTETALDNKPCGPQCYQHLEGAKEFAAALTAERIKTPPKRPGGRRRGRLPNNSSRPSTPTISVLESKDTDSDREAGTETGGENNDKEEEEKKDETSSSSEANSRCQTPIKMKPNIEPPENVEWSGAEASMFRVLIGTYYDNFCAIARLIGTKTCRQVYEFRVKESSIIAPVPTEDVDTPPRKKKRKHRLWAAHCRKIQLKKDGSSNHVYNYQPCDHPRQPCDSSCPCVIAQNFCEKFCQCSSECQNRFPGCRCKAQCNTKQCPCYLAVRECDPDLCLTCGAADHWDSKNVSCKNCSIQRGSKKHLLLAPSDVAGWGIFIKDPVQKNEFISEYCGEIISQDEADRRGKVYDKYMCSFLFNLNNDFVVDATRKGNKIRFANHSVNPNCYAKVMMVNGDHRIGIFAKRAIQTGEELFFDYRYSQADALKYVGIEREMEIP
SMILES,Activity (Mus musculus [1]),Activity (Mus musculus [2]),Activity [3],Activity [4],Activity [5],Activity [6],Activity (Mus musculus [7]),Activity (Mus musculus [8]),Activity (Mus musculus [9]),Activity (Mus musculus [10]),Activity (Mus musculus [11]),inhibition [12]
CCN(c1cc(-c2ccc(CN3CCOCC3)cc2)cc(C(=O)NCc2c(C)cc(C)[nH]c2=O)c1C)C1CCOCC1 [TAZEMETOSTAT],Active,Active,Non-Toxic,Non-Toxic,Non-Toxic,Non-Toxic,inactive,inactive,inactive,Active,Active,–
CC[C@H]1[C@@H](O)[C@@H]2[C@H](CC[C@]3(C)[C@@H]([C@H](C)CCC(=O)O)CC[C@@H]23)[C@@]2(C)CC[C@@H](O)C[C@@H]12,Active,Active,–,–,–,–,–,–,–,–,–,–
CCCc1cc(C)[nH]c(=O)c1CNC(=O)c1cc(-c2ccc(N3CCN(C(C)C)CC3)nc2)cc2c1cnn2C(C)C,Active,Active,Non-Toxic,Non-Toxic,Non-Toxic,Non-Toxic,Active,inactive,inactive,Active,Active,Active
